According to paper PMC8359148 (ACS Omega, 2021):

Assays:
[1] = tested on: chloroquine-resistant P. falciparum Dd2 parasites; experiment: SYBR Green I dose–response assay against Dd2 parasites; type: cell-based; settings: Plasmodium falciparum, DD2, read-out: EC50 Dd2, chloroquine-resistant P. falciparum Dd2, three or more independent experiments
Outline: (§1)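 Dose–response EC50 values, each from three or more independent experiments. Dd2 and 3D7 runs use chloroquine as comparator. The selectivity index is calculated as HepG2 EC50 divided by Dd2 EC50.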

[2] = tested on: wild-type P. falciparum 3D7 cells; experiment: dose–response assay against 3D7 cells; type: cell-based; settings: Plasmodium falciparum, 3D7, read-out: EC50 3D7
Outline: as §1

CCN(CC)CCCC(C)Nc1ccnc2cc(Cl)ccc12 (stereo not shown) [Chloroquine, reference compound]
EC50 [1]: 0.19 µM
EC50 [2]: 0.017 µM

CC[C@]12CCCN3CCc4c(n(c5ccccc45)[C@@](O)(C(=O)OC)C1)[C@@H]32 [Compound 1, Vincamine, reference compound]
EC50 [1]: > 50 µM
EC50 [2]: > 50 µM

CC[C@@]12C=C(C(=O)OC)n3c(c(c4ccccc43)CCNCCC1)[C@@H]2c1ccc(O)cc1 [Compound 18, Methyl (11S,19S)-11-ethyl-19-(4-hydroxyphenyl)-8,15-diazatetracyclo[9.6.2.0^2,7.0^8,18]nonadeca-1(18),2(7),3,5,9-pentaene-9-carboxylate]
EC50 [1]: 10.8 ± 2.93 µM

CC[C@@]12C=C(C(=O)OC)n3c(c(c4ccccc43)CCN(/C=C/C(=O)OC)CCC1)[C@@H]2c1ccc(OC(C)=O)cc1 [Compound 19, Methyl (11S,19S)-19-[4-(acetyloxy)phenyl]-11-ethyl-15-[(1E)-3-methoxy-3-oxoprop-1-en-1-yl]-8,15-diazatetracyclo[9.6.2.0^2,7.0^8,18]nonadeca-1(18),2(7),3,5,9-pentaene-9-carboxylate]
EC50 [1]: 6.11 ± 1.56 µM

CC[C@@]12C=C(C(=O)OC)n3c(c(c4ccccc43)CCN(C(C)=O)CCC1)[C@@H]2c1ccc(O)cc1 [Compound 20, methyl (11S,19S)-15-acetyl-11-ethyl-19-(4-hydroxyphenyl)-8,15-diazatetracyclo[9.6.2.0^2,7.0^8,18]nonadeca-1(18),2(7),3,5,9-pentaene-9-carboxylate]
EC50 [1]: > 20 µM
EC50 [2]: 12 ± 3.4 µM

CC[C@@]12C=C(C(=O)OC)n3c(c(c4ccccc43)CCN(C(=O)c3ccc(OC)nc3)CCC1)[C@@H]2c1ccc(O)cc1 [Compound 21, methyl (11S,19S)-11-ethyl-19-(4-hydroxyphenyl)-15-(6-methoxypyridine-3-carbonyl)-8,15-diazatetracyclo[9.6.2.0^2,7.0^8,18]nonadeca-1(18),2(7),3,5,9-pentaene-9-carboxylate]
EC50 [1]: 0.63 ± 0.12 µM
EC50 [2]: 1.33 ± 0.18 µM

CC[C@@]12C=C(C(=O)OC)n3c(c(c4ccccc43)CCN(C(=O)COCCOCCOC)CCC1)[C@@H]2c1ccc(O)cc1 [Compound 22, methyl (11S,19S)-11-ethyl-19-(4-hydroxyphenyl)-15-{2-[2-(2-methoxyethoxy)ethoxy]acetyl}-8,15-diazatetracyclo[9.6.2.0^2,7.0^8,18]nonadeca-1(18),2(7),3,5,9-pentaene-9-carboxylate]
EC50 [1]: 4.1 ± 0.55 µM

CC[C@@]12C=C(C(=O)OC)n3c(c(c4ccccc43)CCN(C(=O)C3CCCCC3)CCC1)[C@@H]2c1ccc(O)cc1 [Compound 23, methyl (11S,19S)-15-cyclohexanecarbonyl-11-ethyl-19-(4-hydroxyphenyl)-8,15-diazatetracyclo[9.6.2.0^2,7.0^8,18]nonadeca-1(18),2(7),3,5,9-pentaene-9-carboxylate]
EC50 [1]: 2.53 ± 0.34 µM

CC[C@@]12C=C(C(=O)OC)n3c(c(c4ccccc43)CCN(C(=O)c3ccc(C(F)(F)F)cc3)CCC1)[C@@H]2c1ccc(O)cc1 [Compound 24, methyl (11S,19S)-11-ethyl-19-(4-hydroxyphenyl)-15-[4-(trifluoromethyl)benzoyl]-8,15-diazatetracyclo[9.6.2.0^2,7.0^8,18]nonadeca-1(18),2(7),3,5,9-pentaene-9-carboxylate]
EC50 [1]: 1.54 ± 0.004 µM

CC[C@@]12C=C(C(=O)OC)n3c(c(c4ccccc43)CCN(C(=O)c3ccc[nH]3)CCC1)[C@@H]2c1ccc(O)cc1 [Compound 29, methyl (11S,19S)-11-ethyl-19-(4-hydroxyphenyl)-15-(1H-pyrrole-2-carbonyl)-8,15-diazatetracyclo[9.6.2.0^2,7.0^8,18]nonadeca-1(18),2(7),3,5,9-pentaene-9-carboxylate]
EC50 [1]: 2.98 ± 0.4 µM
EC50 [2]: 3.18 ± 0.07 µM

CC[C@@]12C=C(C(=O)OC)n3c(c(c4ccccc43)CCN(C(=O)c3ccncc3)CCC1)[C@@H]2c1ccc(O)cc1 [Compound 31, methyl (11S,19S)-11-ethyl-19-(4-hydroxyphenyl)-15-(pyridine-4-carbonyl)-8,15-diazatetracyclo[9.6.2.0^2,7.0^8,18]nonadeca-1(18),2(7),3,5,9-pentaene-9-carboxylate]
EC50 [1]: 5.9 ± 0.26 µM
